Tests used:
Assay type in all cases: functional
OVCAR-5 = assay: Cytotoxicity against human OVCAR5 cells assessed as cell growth at 0.001 uM after 48 hrs by sulforhodamine B assay; conditions: OVCAR-5, 48 h, read-out: Activity
EKVX [1] = assay: Cytotoxicity against human EKVX cells assessed as cell growth at 0.01 uM after 48 hrs by sulforhodamine B assay; conditions: read-out: Activity
HOP-62 = assay: Growth inhibition of human HOP62 cells after 48 hrs by sulforhodamine B assay; conditions: HOP-62, 48 h
Summary of the method: (§1)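 NCI 60-cell screen, five-dose mode. Cells grown in RPMI 1640 with 5% FBS and 2 mM L-glutamine and plated at 5000-40,000 cells/well according to doubling time. After 24 h preincubation, a Tz plate was TCA-fixed. Five concentrations (10-fold or 1/2 log dilutions) were applied for 48 h at 37 °C. SRB staining read at 515 nm. IC50 taken from [(Ti-Tz)/(C-Tz)]×100 = 50.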

EKVX [2] = assay: Cytotoxicity against human EKVX cells assessed as cell growth at 100 nM after 48 hrs by sulforhodamine B assay; conditions: read-out: Activity
MDA-MB-468 = assay: Cytotoxicity against human MDA-MB-468 cells assessed as cell growth at 1 uM after 48 hrs by sulforhodamine B assay; conditions: MDA-MB-468, 48 h, read-out: Activity
SNB-19 = assay: Cytotoxicity against human SNB19 cells assessed as cell growth at 0.01 uM after 48 hrs by sulforhodamine B assay; conditions: SNB-19, 48 h, read-out: Activity
K562 = assay: Cytotoxicity against human K562 cells assessed as cell growth at 0.01 uM after 48 hrs by sulforhodamine B assay; conditions: K562, 48 h, read-out: Activity
MDA-MB-231 [3] = assay: Cytotoxicity against human MDA-MB-231 cells assessed as cell growth at 0.001 uM after 48 hrs by sulforhodamine B assay; conditions: MDA-MB-231, 48 h, read-out: Activity
SNB-75 = assay: Cytotoxicity against human SNB75 cells assessed as cell growth at 10 uM after 48 hrs by sulforhodamine B assay; conditions: SNB-75, 48 h, read-out: Activity
EKVX [4] = assay: Cytotoxicity against human EKVX cells assessed as cell growth at 10 uM after 48 hrs by sulforhodamine B assay; conditions: read-out: Activity
NCI-H322M [5] = assay: Cytotoxicity against human NCI-H322M cells assessed as cell growth at 10 uM; conditions: read-out: Activity
Summary of the method: (§2)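 NCI-60 screen: cells grown in RPMI 1640 with 5% FBS and 2 mM L-glutamine, plated at 5000–40,000 cells/well according to doubling time, and preincubated 24 h at 37 °C, 5% CO2. The single 10 µM dose (DMSO stock) was added, then incubated 48 h. Cells were TCA-fixed and stained with 0.4% SRB, read at 515 nm, and growth % calculated against time-zero and control plates.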

CAKI-1 = assay: Growth inhibition of human Caki1 cells after 48 hrs by sulforhodamine B assay; conditions: CAKI-1, 48 h; for CC50: read-out: LC50 (the source's name)
Summary of the method: (§3)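 NCI five-dose SRB assay in RPMI 1640 with 5% FBS and 2 mM L-glutamine. Cells were preincubated 24 h, then exposed 48 h at 37 °C to five concentrations (10-fold or half-log serial dilutions from DMSO stocks). TCA fixation, SRB staining, and absorbance at 515 nm followed. IC50 was taken where [(Ti−Tz)/(C−Tz)]×100 = 50, with Tz as time-zero cell density.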

MDA-MB-231 [6] = assay: Cytotoxicity against human MDA-MB-231 cells assessed as cell growth at 10 uM; conditions: read-out: Activity; summary of the method: as §2
MDA-MB-231 [7] = assay: Cytotoxicity against human MDA-MB-231 cells assessed as cell growth at 0.01 uM after 48 hrs by sulforhodamine B assay; conditions: MDA-MB-231, 48 h, read-out: Activity
U-251 = assay: Cytotoxicity against human U251 cells assessed as cell growth at 0.01 uM after 48 hrs by sulforhodamine B assay; conditions: U-251, 48 h, read-out: Activity
A549 = assay: Growth inhibition of human A549 cells after 48 hrs by sulforhodamine B assay; conditions: A549, 48 h; summary of the method: as §3
OVCAR-4 = assay: Cytotoxicity against human OVCAR4 cells assessed as cell growth at 100 nM after 48 hrs by sulforhodamine B assay; conditions: OVCAR-4, 48 h, read-out: Activity
786-0 = assay: Growth inhibition of human 786-0 cells after 48 hrs by sulforhodamine B assay; conditions: 786-0, 48 h; for CC50: read-out: LC50 (the source's name); summary of the method: as §3
HCT-116 = assay: Growth inhibition of human HCT116 cells after 48 hrs by sulforhodamine B assay; conditions: HCT-116, 48 h; for CC50: read-out: LC50 (the source's name); summary of the method: as §1
SF-539 = assay: Growth inhibition of human SF539 cells after 48 hrs by sulforhodamine B assay; conditions: SF-539, 48 h; for CC50: read-out: LC50 (the source's name); summary of the method: as §1
LOX IMVI = assay: Cytotoxicity against human LOXIMVI cells assessed as cell growth at 0.01 uM after 48 hrs by sulforhodamine B assay; conditions: read-out: Activity
HL-60(TB) [8] = assay: Cytotoxicity against human HL-60(TB) cells assessed as cell growth at 0.001 uM after 48 hrs by sulforhodamine B assay; conditions: HL-60, 48 h, read-out: Activity
Summary of the method: (§4)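 NCI 60-cell panel. Cells are grown in RPMI 1640 with 5% FBS and 2 mM L-glutamine, seeded at 5000–40,000 cells/well according to doubling time, and preincubated 24 h. Time-zero plates are TCA-fixed. Compound from DMSO stock is given at five 10-fold or 1/2-log concentrations for 48 h at 37 °C, 5% CO2. Suspension cells are fixed with 80% TCA (final 16%) and SRB-stained, with absorbance at 515 nm. Percent growth is derived from Tz, control and test readings.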

NCI-H226 = assay: Cytotoxicity against human NCI-H226 cells assessed as cell growth at 0.001 uM after 48 hrs by sulforhodamine B assay; conditions: NCI-H226, 48 h, read-out: Activity
NCI-H322M [9] = assay: Cytotoxicity against human NCI-H322M cells assessed as cell growth at 0.01 uM after 48 hrs by sulforhodamine B assay; conditions: read-out: Activity
OVCAR-8 = assay: Cytotoxicity against human OVCAR8 cells assessed as cell growth at 10 uM after 48 hrs by sulforhodamine B assay; conditions: OVCAR-8, 48 h, read-out: Activity
SK-MEL-2 = assay: Cytotoxicity against human SK-MEL-2 cells assessed as cell growth at 10 uM; conditions: read-out: Activity; summary of the method: as §2
HL-60(TB) [10] = assay: Cytotoxicity against human HL-60(TB) cells assessed as cell growth at 10 uM after 48 hrs by sulforhodamine B assay; conditions: HL-60, 48 h, read-out: Activity; summary of the method: as §4
HT-29 = assay: Growth inhibition of human HT-29 cells after 48 hrs by sulforhodamine B assay; conditions: HT-29, 48 h; summary of the method: as §1
TK-10 = assay: Cytotoxicity against human TK10 cells assessed as cell growth at 10 uM after 48 hrs by sulforhodamine B assay; conditions: TK-10, 48 h, read-out: Activity

Structure (SMILES): COc1cc(C)cc(-c2c(-c3ccnc(-c4ccc(C(C)=O)cc4)c3)cnn2CC#N)c1
- growth at 0.001 µM (OVCAR-5): 85%
- growth at 0.01 µM (EKVX [1]): 97%
- GI50 (HOP-62): 3.35 µM
- LC50 (50% lethal concentration) (HOP-62): > 100 µM
- TGI (HOP-62): > 100 µM
- growth at 0.1 µM (EKVX [2]): 91%
- growth at 1 µM (MDA-MB-468): -48%
- growth at 0.01 µM (SNB-19): 102%
- growth at 0.01 µM (K562): 80%
- growth at 0.001 µM (MDA-MB-231 [3]): 99%
- growth at 10 µM (SNB-75): 1%
- growth at 10 µM (EKVX [4]): 46%
- growth at 10 µM (NCI-H322M [5]): 104%
- GI50 (CAKI-1): 4.24 µM
- TGI (CAKI-1): > 100 µM
- CC50 (CAKI-1): > 100 µM
- growth at 10 µM (MDA-MB-231 [6]): 63.8%
- growth at 0.01 µM (MDA-MB-231 [7]): 95%
- growth at 0.01 µM (U-251): 89%
- GI50 (A549): 3.68 µM
- LC50 (A549): > 100 µM
- TGI (A549): > 100 µM
- growth at 0.1 µM (OVCAR-4): 105%
- GI50 (786-0): 3.11 µM
- TGI (786-0): > 100 µM
- CC50 (786-0): > 100 µM
- GI50 (HCT-116): 1.7 µM
- TGI (HCT-116): 5.4 µM
- CC50 (HCT-116): > 100 µM
- GI50 (SF-539): 2.02 µM
- TGI (SF-539): 4.66 µM
- CC50 (SF-539): > 100 µM
- growth at 0.01 µM (LOX IMVI): 105%
- growth at 0.001 µM (HL-60(TB) [8]): 101%
- growth at 0.001 µM (NCI-H226): 100%
- growth at 0.01 µM (NCI-H322M [9]): 95%
- growth at 10 µM (OVCAR-8): 10%
- growth at 10 µM (SK-MEL-2): 73.7%
- growth at 10 µM (HL-60(TB) [10]): -3%
- GI50 (HT-29): 3.21 µM
- TGI (HT-29): > 100 µM
- CC50 (HT-29; read-out: LC50 (the source's name)): > 100 µM
- growth at 10 µM (TK-10): 60%

Structure (SMILES): COc1cc(C)cc(-c2c(-c3ccnc(-c4ccc(N(C)C)cc4)c3)cnn2CC#N)c1
- growth at 0.001 µM (OVCAR-5): 90%
- growth at 0.01 µM (EKVX [1]): 81%
- GI50 (HOP-62): 0.263 µM
- LC50 (50% lethal concentration) (HOP-62): > 100 µM
- TGI (HOP-62): > 100 µM
- growth at 0.1 µM (EKVX [2]): 14%
- growth at 1 µM (MDA-MB-468): -57%
- growth at 0.01 µM (SNB-19): 44%
- growth at 0.01 µM (K562): 34%
- growth at 0.001 µM (MDA-MB-231 [3]): 101%
- growth at 10 µM (SNB-75): 11%
- growth at 10 µM (EKVX [4]): 2%
- growth at 10 µM (NCI-H322M [5]): 58.9%
- GI50 (CAKI-1): 0.0369 µM
- TGI (CAKI-1): 0.0893 µM
- CC50 (CAKI-1): > 100 µM
- growth at 10 µM (MDA-MB-231 [6]): 18.7%
- growth at 0.01 µM (MDA-MB-231 [7]): 88%
- growth at 0.01 µM (U-251): 41%
- GI50 (A549): 0.155 µM
- LC50 (A549): > 100 µM
- TGI (A549): > 100 µM
- growth at 0.1 µM (OVCAR-4): 33%
- GI50 (786-0): 0.0853 µM
- TGI (786-0): > 100 µM
- CC50 (786-0): > 100 µM
- GI50 (HCT-116): 0.0501 µM
- TGI (HCT-116): 1.03 µM
- CC50 (HCT-116): > 100 µM
- GI50 (SF-539): 0.127 µM
- CC50 (SF-539): > 100 µM
- growth at 0.01 µM (LOX IMVI): 39%
- growth at 0.001 µM (HL-60(TB) [8]): 82%
- growth at 0.001 µM (NCI-H226): 95%
- growth at 0.01 µM (NCI-H322M [9]): 83%
- growth at 10 µM (OVCAR-8): 8%
- growth at 10 µM (SK-MEL-2): 49.3%
- growth at 10 µM (HL-60(TB) [10]): -20%
- GI50 (HT-29): 0.0377 µM
- TGI (HT-29): 0.211 µM
- growth at 10 µM (TK-10): 34%

From ChEMBL document CHEMBL1165950, “Design and synthesis of new potent anticancer pyrazoles with high FLT3 kinase inhibitory selectivity” (Bioorg Med Chem, 2010)
